Assay results from ChEMBL document CHEMBL3112538, “Novel spirooxindole-pyrrolidine compounds: synthesis, anticancer and molecular docking studies” (2014).
Active and inactive are the calls of the source. The calls are words filed in the database; no cut-off is given here.

How the values were obtained:
A549 [1] = assay: Cytotoxicity against human A549 cells at 50 ug/ml by MTT assay; type: functional
In short: (§1)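 A549 cells (NCIS Pune) grown in DMEM with 10% FBS, 2 mM L-glutamine, penicillin/streptomycin, pH 7.2. 5 × 10^5 cells were seeded with compound at 100, 50 or 25 per mL and kept at 37 °C, 5% CO2. MTT (1 mg/mL, 4 h) was added, formazan dissolved in DMSO and read at 540 nm. IC50 is the mean of three replicate experiments; Duncan test at P = 0.05.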

A549 [2] = assay: Cytotoxicity against human A549 cells at 25 ug/ml by MTT assay; type: functional; in short: as §1
A549 [3] = assay: Cytotoxicity against human A549 cells at 100 ug/ml by MTT assay; type: functional; in short: as §1
A549 [4] = assay: Cytotoxicity against human A549 cells by MTT assay; type: functional, cell-based; in short: as §1
A549 [5] = assay: Induction of apoptosis in human A549 cells assessed as DNA fragmentation at 25 ug/ml after 24 hrs by agarose gel electrophoresis; type: functional, cell-based
In short: (§2)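 A549 cells were exposed to compound for 24 h. 1 × 10^6 cells were pelleted, PBS-washed and lysed at 4 °C for 15 min in 10 mM Tris-HCl pH 7.4 with 10 mM EDTA and 0.5% Triton X-100. Supernatant was treated with proteinase K (60 °C, 60 min) then RNase A (37 °C, 60 min). DNA was isopropanol/NaCl precipitated overnight and run on a 2% agarose gel.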

A549 [6] = assay: Cytotoxicity against human A549 cells assessed as growth inhibition at 25 ug/ml after 24 hrs by agarose gel electrophoresis; type: functional, cell-based; in short: as §2
A549 [7] = assay: Induction of apoptosis in human A549 cells at 25 ug/ml after 24 hrs by propidium iodide/FITC staining-based confocal laser scanning microscopy; type: functional, cell-based
In short: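 Cells were exposed to compound or untreated for 24 h, washed twice in 0.01 M PBS and suspended in binding buffer. They were stained with FITC and PI for 30 min at 4 °C in the dark, pelleted and smeared. Fluorescence was viewed at once by confocal laser scanning microscopy at 400× magnification.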

Structure (SMILES)	inhibition at 50 µg/mL (A549 [1])	inhibition at 25 µg/mL (A549 [2])	inhibition at 100 µg/mL (A549 [3])	Activity (A549 [4])	Activity (A549 [5])	growth inhibition (GI) (A549 [6])	Activity (A549 [7])
COc1ccc2[nH]cc(C(=O)[C@]3(C#N)[C@@H](c4ncc[nH]4)C4CSCN4[C@]34C(=O)Nc3ccc(F)cc34)c2c1 (some centres undefined)	31.1%	15.7%	56.2%	Dose-dependent effect	–	–	–
N#C[C@@]1(C(=O)c2c[nH]c3ccccc23)[C@@H](c2ncc[nH]2)C2CSCN2[C@]12C(=O)Nc1ccc(F)cc12 (some centres undefined)	33.5%	15.5%	66.2%	Dose-dependent effect	–	–	–
CN1C[C@H](c2ncc[nH]2)[C@@](C#N)(C(=O)c2c[nH]c3ccccc23)[C@@]12C(=O)Nc1ccccc12	6.3%	3.1%	23.2%	Dose-dependent effect	–	–	–
COc1ccc2[nH]cc(C(=O)[C@]3(C#N)[C@@H](c4ncc[nH]4)CN(C)[C@]34C(=O)Nc3ccccc34)c2c1	74.4%	62.8%	83%	Dose-dependent effect	–	–	–
CN1C[C@H](c2ncc[nH]2)[C@@](C#N)(C(=O)c2c[nH]c3ccccc23)[C@@]12C(=O)Nc1ccc(Cl)cc12	30.9%	6.9%	51.5%	Dose-dependent effect	–	–	–
Cc1ccc2c(c1)[C@]1(C(=O)N2)N(C)C[C@H](c2ncc[nH]2)[C@@]1(C#N)C(=O)c1c[nH]c2ccccc12	53.5%	26.7%	77.3%	Dose-dependent effect	Active	Active	–
COc1ccc2[nH]cc(C(=O)[C@]3(C#N)[C@@H](c4ncc[nH]4)C4CSCN4[C@]34C(=O)Nc3ccc(Br)cc34)c2c1 (some centres undefined)	68.4%	36.2%	82.7%	Dose-dependent effect	–	–	–
CN1C(=O)[C@@]2(c3ccccc31)N(C)C[C@H](c1ncc[nH]1)[C@@]2(C#N)C(=O)c1c[nH]c2ccccc12	4.3%	3.3%	7.4%	Dose-dependent effect	–	–	–
COc1ccc2[nH]cc(C(=O)[C@]3(C#N)[C@@H](c4ncc[nH]4)CN(C)[C@]34C(=O)Nc3ccc(I)cc34)c2c1	22.2%	3.7%	50.2%	Dose-dependent effect	–	–	–
N#C[C@@]1(C(=O)c2c[nH]c3ccccc23)[C@@H](c2ncc[nH]2)C2CSCN2[C@]12C(=O)Nc1ccc(I)cc12 (some centres undefined)	56.3%	24.5%	69%	Dose-dependent effect	–	–	–
CN1C[C@H](c2ncc[nH]2)[C@@](C#N)(C(=O)c2c[nH]c3ccccc23)[C@@]12C(=O)Nc1ccc(I)cc12	6.8%	5.9%	14.9%	Dose-dependent effect	–	–	–
COc1ccc2[nH]cc(C(=O)[C@]3(C#N)[C@@H](c4ncc[nH]4)CN(C)[C@]34C(=O)N(C)c3ccccc34)c2c1	79.2%	66.3%	85%	Dose-dependent effect	–	–	–
COc1ccc2[nH]cc(C(=O)[C@]3(C#N)[C@@H](c4ncc[nH]4)C4CSCN4[C@]34C(=O)N(C)c3ccccc34)c2c1 (some centres undefined)	68.5%	52.9%	80.1%	Dose-dependent effect	–	–	–
N#C[C@@]1(C(=O)c2c[nH]c3ccccc23)[C@@H](c2ncc[nH]2)C2CSCN2[C@]12C(=O)Nc1ccc(Cl)cc12 (some centres undefined)	13.4%	6%	24%	Dose-dependent effect	–	–	–
COc1ccc2[nH]cc(C(=O)[C@]3(C#N)[C@@H](c4ncc[nH]4)C4CSCN4[C@]34C(=O)Nc3ccccc34)c2c1 (some centres undefined)	72.1%	54.4%	83.3%	Dose-dependent effect	Active	Active	–
N#C[C@@]1(C(=O)c2c[nH]c3ccccc23)[C@@H](c2ncc[nH]2)C2CSCN2[C@]12C(=O)Nc1ccc(Br)cc12 (some centres undefined)	9%	5.1%	15.6%	Dose-dependent effect	–	–	–
N#C[C@@]1(C(=O)c2c[nH]c3ccccc23)[C@@H](c2ncc[nH]2)C2CSCN2[C@]12C(=O)Nc1ccccc12 (some centres undefined)	79.3%	59.9%	85.6%	Dose-dependent effect	Active	Active	–
COc1ccc2[nH]cc(C(=O)[C@]3(C#N)[C@@H](c4ncc[nH]4)CN(C)[C@]34C(=O)Nc3ccc(Cl)cc34)c2c1	15.2%	4.7%	23%	Dose-dependent effect	–	–	–
COc1ccc2[nH]cc(C(=O)[C@]3(C#N)[C@@H](c4ncc[nH]4)C4CSCN4[C@]34C(=O)Nc3ccc(Cl)cc34)c2c1 (some centres undefined)	72.1%	55.2%	81.8%	Dose-dependent effect	Active	Active	–
CN1C[C@H](c2ncc[nH]2)[C@@](C#N)(C(=O)c2c[nH]c3ccccc23)[C@@]12C(=O)Nc1ccc(Br)cc12	9.8%	4.4%	34.2%	Dose-dependent effect	–	–	–
N#C[C@@]1(C(=O)c2c[nH]c3ccccc23)[C@@H](c2ncc[nH]2)C2CSCN2[C@]12C(=O)Nc1ccc([N+](=O)[O-])cc12 (some centres undefined)	63.4%	28%	76.8%	Dose-dependent effect	–	–	–
COc1ccc2[nH]cc(C(=O)[C@]3(C#N)[C@@H](c4ncc[nH]4)CN(C)[C@]34C(=O)Nc3ccc(Br)cc34)c2c1	9.9%	5.1%	13.4%	Dose-dependent effect	–	–	–
COc1ccc2[nH]cc(C(=O)[C@]3(C#N)[C@@H](c4ncc[nH]4)CN(C)[C@]34C(=O)Nc3ccc([N+](=O)[O-])cc34)c2c1	4.3%	3%	6.8%	Dose-dependent effect	–	–	–
CN1C[C@H](c2ncc[nH]2)[C@@](C#N)(C(=O)c2c[nH]c3ccccc23)[C@@]12C(=O)Nc1ccc([N+](=O)[O-])cc12	33.4%	8.8%	56.6%	Dose-dependent effect	–	–	–
CN1C[C@H](c2ncc[nH]2)[C@@](C#N)(C(=O)c2c[nH]c3ccccc23)[C@@]12C(=O)Nc1ccc(F)cc12	9%	4.5%	22.2%	Dose-dependent effect	–	–	–
COc1ccc2[nH]cc(C(=O)[C@]3(C#N)[C@@H](c4ncc[nH]4)C4CSCN4[C@]34C(=O)Nc3ccc([N+](=O)[O-])cc34)c2c1 (some centres undefined)	5.1%	3.3%	9%	Dose-dependent effect	–	–	–
COc1ccc2[nH]cc(C(=O)[C@]3(C#N)[C@@H](c4ncc[nH]4)CN(C)[C@]34C(=O)Nc3ccc(F)cc34)c2c1	35.6%	9.9%	66.2%	Dose-dependent effect	–	–	–
CN1C(=O)[C@@]2(c3ccccc31)N1CSCC1[C@H](c1ncc[nH]1)[C@@]2(C#N)C(=O)c1c[nH]c2ccccc12 (some centres undefined)	75.1%	64.8%	87.8%	Dose-dependent effect	Active	Active	Active
Cc1ccc2c(c1)[C@]1(C(=O)N2)N2CSCC2[C@H](c2ncc[nH]2)[C@@]1(C#N)C(=O)c1c[nH]c2ccccc12 (some centres undefined)	75.8%	66.3%	84.3%	Dose-dependent effect	Active	Active	–
